This is a sample that favours compounds with a hit; in the whole collection about 9.6% have one here.
MT stabilizer: microtubule stabilization, imaging screen | % tubulin-high responders, % at 10 µM | 200,000 compounds, 0.83% hits | HeLa tubulin immunostaining HCS, 24 h; share of cells brighter than vehicle mean+2SD;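 active = plate Z-score above 3 for both tubulin-high and condensed-nucleus cell shares, with cell loss under 80%, at 10 µM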;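 also: anti alpha tubulin signal scored within the nucleus-defined area of each cell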
APP 5UTR inh: APP translation inhibition; SH-SY5Y APP 5'UTR-luciferase reporter, luminescence; inhibition, % at 2 µM; 190,000 compounds, 0.82% hits; AID 1285;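 active = inhibition above a set limit, derived from the sample mean plus 3 SD, cut at about 45% in these data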
Ba/F3 V617F tox: lowers viability of Ba/F3 cells expressing EpoR and JAK2V617F; ATP luminescence; AID 1446; 220,000 compounds, 1.1% hits; inhibition, % at 5.6 µM;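 active = inhibition above the campaign mean plus 3 SD over all tested compounds, cut at about 24% in these data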;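 also: cytokine-independent growth of Ba/F3 cells driven by EpoR plus mutant JAK2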
BaF3 tox: counter-screen for JAK2V617F inhibitors: parental Ba/F3 viability inhibitors | CellTiter-Glo ATP luminescence | inhibition, % at 5.6 µM | 220,000 compounds, 1.1% hits | AID 1486;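 active = inhibition above a per-campaign cutoff, the mean inhibition of all tested compounds plus 3 SD, cut at about 27% in these data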
Lmaj promast: inhibitors of Leishmania major promastigote growth; 200,000 compounds, 9% hits; AID 1063; Leishmania major promastigotes, resazurin fluorescence viability; inhibition, % at 10 µM; in the data active = inhibition above about 50%;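 also: promastigotes grown with compound for 44 hours at 28 °C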
b-catenin transl: beta-catenin nuclear translocation modulation | HeLa beta-catenin nuclear translocation, immunofluorescence imaging | nuclear translocation activity, % at 5 µM | 190,000 compounds, 0.3% hits;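 active = nuclear translocation activity above 50% at 5 µM, with a well cell count of 50 or more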;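 also: per-cell ratio of nuclear to cytoplasmic median beta-catenin stain intensity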
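System: HeLa cells, endogenous beta-catenin; compound dosing: 5 µM primary single dose, 0.1% DMSO, 0.02–20 µM confirmation series; incubation: 24 h compound exposure at 37°C, 5% CO2; signal: beta-catenin immunofluorescence imaging with DAPI; evaluation: % activation, nuclear-to-cytoplasmic median beta-catenin signal ratio per cell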
Numbers stand for hits; - = inactive; . = no result shown.

SMILES | MT stabilizer | APP 5UTR inh | Ba/F3 V617F tox | BaF3 tox | Lmaj promast | b-catenin transl
O=C(NC(c1ccccc1)c1ccccc1)c1ccc(=O)[nH]n1 | - | - | - | - | - | -
COc1ccc2nc(Nc3nc(CSc4nnnn4-c4ccccc4)cc(=O)[nH]3)nc(C)c2c1 | - | - | - | - | - | .
CCC(C)[C@H](NC(=O)NC1CCN(Cc2ccccc2)CC1)C(=O)OC (some centres undefined) | - | - | - | - | 70 | -
Nc1ccc2nc(-c3ccc(Cl)cc3)[nH]c2c1 | - | - | . | . | - | .
CCOc1cc(CNC(C)(C)CO)cc(Br)c1OCc1ccc(Cl)cc1Cl | - | - | - | - | 100 | -
CC(C)Cn1c(/C=N/Nc2nc3ccccc3[nH]2)nc2ccccc21 | - | 71 | - | - | 100 | -
O=C(c1cnn2c1NC(c1ccco1)CC2C(F)(F)F)N1CCN(c2cccc(Cl)c2)CC1 (centres undefined) | 45 | - | - | - | - | -
Cc1ccccc1OCCCN1CCCC1 | - | - | - | - | - | .
O=C(COc1cccc2ccccc12)N/N=C/c1ccccc1OCc1ccc(C(=O)O)cc1 | - | - | - | - | - | -
Cc1ccc(OCCCCNC2CCCC(C)C2C)c(C)c1 (centres undefined) | - | - | - | - | 90 | -
O=C(Nc1nc(-c2nc3ccccc3s2)cs1)C1CC1 | - | - | - | - | - | -
O=C(Nc1ccc(N2C(=O)C3C4C=CC(C4)C3C2=O)cc1Cl)c1cccs1 (centres undefined) | - | - | - | - | - | -
Cc1cc(=O)[nH]c(N/N=C/c2sccc2C)n1 | - | - | - | - | - | -
COc1cccc(/C=C/c2ccncc2)c1OC | - | - | - | - | 86 | -
COc1ccc(/C=C/C(=O)NCCc2ccc(S(N)(=O)=O)cc2)cc1 | - | - | - | - | 62 | -
O=C(/C(=C/O)N=Nc1ccc(Cl)cc1)c1ccncc1 | - | - | - | - | 100 | -
CN(C)C1(CNC(=S)Nc2ccccc2C(F)(F)F)CCCCC1 | - | - | - | - | - | -
Cc1ccc2cc(C=C(C#N)C#N)c(N3CCCCC3)nc2c1 | - | - | - | - | 98.7 | .
Cc1ccc(S(=O)(=O)Nc2cc(C(=O)NCCN3CCCC3)ccc2N2CCCCC2)cc1 | - | - | - | - | 99 | -
O=S(=O)(c1ccc(Cl)cc1)N1CCC2(CC1)CO2 | - | - | - | - | - | -
C=C(C)Cn1c(N2CCC(Cc3ccccc3)CC2)nc2c1c(=O)[nH]c(=O)n2C | - | - | - | - | 77.7 | -
Cc1nn(C)c(C)c1CN(C)S(=O)(=O)c1ccc(F)cc1 | - | - | - | - | - | -
Cc1cccc(N2CCN(C(=O)C(NS(=O)(=O)c3cccs3)c3ccccc3)CC2)c1C (centres undefined) | - | - | - | - | 62.2 | -
N#CCCNc1c(Cl)cc(Cl)cc1C(=O)O | - | - | - | - | - | -
CC(OC(=O)c1cccn1C)C(=O)Nc1ccc2c(c1)OCO2 (centres undefined) | - | - | - | - | - | -
SMILES | MT stabilizer | APP 5UTR inh | Ba/F3 V617F tox | BaF3 tox | Lmaj promast | b-catenin transl
Cc1c(C(=O)Nc2ccc(-c3nnc4n3CCCCC4)cc2)oc2ccc(Br)cc12 | - | - | - | - | - | -
O=C(COc1ccccc1)N1CCN=C1SCc1cccnc1 | - | - | - | - | 65 | -
CNS(=O)(=O)c1cnccc1N1CCN(c2cccc(C(F)(F)F)c2)CC1 | - | - | - | - | 99.5 | -
CCCCOc1ccc(C(=O)NCc2ccccn2)cc1 | - | 48 | - | - | - | -
CC(NC(=O)C1CCC(CNc2c(N3CCCCC3)c(=O)c2=O)CC1)c1ccccc1 (centres undefined) | . | . | - | - | . | -
Cc1ccc(C(=O)N2CCN(c3ccc([N+](=O)[O-])c(NCc4cccnc4)c3)CC2)cc1 | - | - | - | - | 57 | -
O=C(NNC(=O)c1ccccc1[N+](=O)[O-])Nc1ccc(Cl)cc1 | - | - | - | - | - | -
COc1ccc(C2COC(=O)C2=N)c(NC(=O)c2ccc(Cl)cc2)c1 (centres undefined) | - | - | - | - | - | -
COc1cc(CN2CCN(c3cccc(C)c3C)CC2)cc(Br)c1O | - | - | - | - | 95 | -
Cc1ccc(NC2=C(NC(=O)c3ccccc3)C(=O)c3ccccc3C2=O)cc1Cl | - | - | - | - | 97.5 | -
COC(=O)c1ccc(CSc2nc3ccccc3c(=O)n2-c2ccc(OC)c(OC)c2)o1 | - | - | - | - | 97 | -
O=C(Nc1ccc2c(c1)OCO2)C1CCN(C(=O)c2ccc(Cl)cc2)CC1 | - | - | - | - | - | -
CCOc1cc(/C=N/NC(=O)c2nn(C)cc2Br)ccc1OCc1ccccc1Cl | - | - | - | - | 72 | .
Cc1ccc(-c2csc(NC(=O)CCNC(=O)c3ccccc3Cl)n2)cc1 | - | - | - | - | 84 | .
CN(C)CCC(=O)c1cccc(Br)c1 | - | - | - | - | 52.5 | -
COC(=O)c1c(NC(=O)C2CC(=O)NN2Cc2ccccc2)sc(C)c1C (centres undefined) | - | - | - | - | 100 | -
CCOc1ccc(C2CC(c3c(O)c4ccccc4oc3=O)=NN2c2ccccc2)cc1OC (centres undefined) | - | - | - | - | - | -
O=C(COc1ccccc1C(=O)c1cnn(-c2ccccc2)c1)Nc1ccc2ccccc2c1 | - | - | - | - | - | -
CCOC(=O)c1c(NC(=O)Cn2cnc([N+](=O)[O-])n2)sc2c1CCCC2 | - | - | - | - | 91.9 | -
Cc1ccccc1NC(=S)NC1CCN(Cc2ccccc2)CC1 | - | - | - | - | 94 | -
COc1ccc(/C=N/OCC(=O)N=Nc2c(O)[nH]c3ccc(Br)cc23)cc1OC | - | - | - | - | 63.5 | -
Cc1ccc(C)c(N2CCN(C(=O)c3cccn4c(=O)c5sccc5nc34)CC2)c1 | - | - | - | - | - | -
CCOc1ccccc1CN1CCN(C/C=C/c2ccc(OC)cc2)CC1CCO (centres undefined) | - | - | - | 43 | - | -
CC(C)n1c(N2CCN(CC(=O)Nc3ccc4c(c3)OCCO4)CC2)nc2ccccc21 | - | - | - | - | 51 | -
Cc1cc(SCC(=O)c2cccs2)nc2ccccc12 | - | - | - | - | - | -
SMILES | MT stabilizer | APP 5UTR inh | Ba/F3 V617F tox | BaF3 tox | Lmaj promast | b-catenin transl
COCCCNCCOCCOc1ccc(C)cc1[N+](=O)[O-] | - | - | - | - | 93.6 | -
COc1cc(CNCc2ccccn2)ccc1OCc1ccc(Cl)cc1 | - | - | - | - | 96 | -
COc1ccc(C(=O)NCC(c2cccnc2)N2CCN(c3ccccc3)CC2)cc1OC (centres undefined) | - | - | - | - | 81 | -
C#CCNC(=O)C1=C[C@@H](C2CC2)C[C@@H](OCc2ccc(CO)cc2)O1 | - | - | - | - | - | -
COc1ccc(CN2CCCCC2c2cccnc2)c(OC)c1C (centres undefined) | - | - | - | - | 70 | -
O=C(CCN1C(=O)c2ccccc2C1=O)C1=NN[C@@H]2C(=O)N(c3ccc4c(c3)OCO4)C(=O)[C@H]12 | . | . | - | - | . | -

Source: PubChem BioAssay (several laboratories)
